Hit rate of the full screen: of about 2,500 compounds, about 460 (18%) were called active.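 Rule for the calls: active = mean activation above a cutoff of low control average plus 3 SD from the earlier screen (cut at about 12% in these data); inactive = the rest.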 Not all results are given here.
Experiment: IANBD-channel fluorescence artefacts in buffer – biochemical, artefact control for cardiac RTF calcium sensitizer project, confirmation (AID 504382)
Details: IANBD fluorescence interference counterscreen, EC20 Ca2+, at 7.2 µM, active compounds read high, scaled: EC20 calcium 0, EC100 calcium 100
Outline: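 Doses – one dose of 7.2 µM, 0.7% DMSO · Buffer or medium – MOPS/KCl/MgCl2/EGTA/NTA/DTT buffer, pH 7.2 · Probe or stimulus – Ca2+ fixed at EC20, 0.472 mM · Measured by – fluorescence intensity, excitation 480 nm, emission 540 nm · Read-out – fluorescence interference versus control range · Timing – 15 min compound exposure at 25 °C · Replication – triplicate wells per compound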

Structure (SMILES)	fluorescence artifact activation
COc1ccc(CNS(=O)(=O)c2cc(-c3cc(C)no3)ccc2OC)cc1OC	2.41% (inactive)
CCN1CCN(Cc2c(O)ccc3c2O/C(=C\c2ccccc2)C3=O)CC1	2.91% (inactive)
COc1cccc(/C=N/Nc2nnc(C)n2N)c1O	0.12% (inactive)
C[n+]1ccc(/C=C/c2c[nH]c3ccccc23)cc1	57.3% (active)
CC1CC(C)CN(C(=O)COC(=O)CCc2nc3ccccc3c(=O)[nH]2)C1 (centres undefined)	-0.03% (inactive)
O=C1S/C(=C/c2ccc(N3CCOCC3)o2)C(=O)N1Cc1c(F)cccc1Cl	5.76% (inactive)
O=c1c(-c2ccc(O)cc2O)coc2cc(O)cc(O)c12	0.09% (inactive)
COc1cc(/C=C2\SC(=Nc3ccc(Cl)c(C(=O)O)c3)NC2=O)c(Br)c(Br)c1O	17.6% (active)
CCCCCCSc1ccc([C@@H]2[C@H]3C(=O)N(CC)C(=O)[C@H]3[C@]3(C(=O)OC)CCCCN23)cc1OC	-0.04% (inactive)
COc1cccc(OCCCn2cc(/C=C3/C(=N)N4C=C(C)SC4=NC3=O)c3ccccc32)c1	0.05% (inactive)
O=[N+]([O-])c1ccc(C2=NN(c3ccccc3)C(c3ccco3)C2)cc1 (centres undefined)	-0.01% (inactive)
CC1(C)CC(CC(=O)Nc2nccs2)(c2ccccc2)CCO1 (centres undefined)	239% (active)
CCOC(=O)C(C)(C)Sc1nc2c(cnn2-c2ccc(Cl)cc2)c(=O)[nH]1	71.5% (active)
O=C(c1ccccc1)c1ccccc1C(=O)c1ccccc1	0.23% (inactive)
Cc1cc(S(=O)(=O)NC(C)C)ccc1OCC(=O)NCc1ccccc1	0.08% (inactive)
COC(=O)c1ccc(NC(=O)c2cccc(OC)c2)cc1	0.1% (inactive)
COc1ccc(N2C(N)=NC(N)=NC2(C)C)cc1	-0.01% (inactive)
CC(C)(C)c1cc(NC(=O)c2cccc(S(=O)(=O)N3CCOCC3)c2)no1	7.6% (inactive)
C=CCOc1ccc(Br)cc1CNCC	6.82% (inactive)
CC(=O)c1cccc(NC(=S)NC2CCCCC2)c1	0.08% (inactive)

Structure (SMILES)	fluorescence artifact activation
O=C1CCCC(=NNC(=O)c2cc3ccccc3cc2O)C1	0.08% (inactive)
COc1ccccc1NCC(=O)NC(=O)NC1CCCCC1	0.02% (inactive)
O=C1CCC/C(=N/NC(=O)c2sc3ccccc3c2Cl)C1	0.36% (inactive)
Cc1cc(C)n(-c2ccc([N+](=O)[O-])cc2-c2nn[nH]n2)n1	2.39% (inactive)
CC1(C)CCN2CCC(C)(C)c3c(O)ccc1c32	11.3% (inactive)
O=C(COC(=O)C1CCCCC1)Nc1ccc([N+](=O)[O-])cc1	28.8% (active)
C=CCNc1nnc(SCC(=O)N2CCC(C(N)=O)CC2)s1	2.23% (inactive)
O=C1N(c2ccc(Cl)cc2)C(c2ccccc2)N2CCCN12 (centres undefined)	-0.06% (inactive)
C/C(=N/Nc1ccnc2cc(Cl)ccc12)c1ccc(N)cc1	2.55% (inactive)
COc1ccc(-n2c(O)c(/C=N/NS(=O)(=O)c3cc(C)ccc3C)c3ccccc3c2=O)cc1OC	0.84% (inactive)
CC(NC(=O)COc1ccc(N(C)S(=O)(=O)c2ccccc2)cc1)c1ccccc1 (centres undefined)	0.07% (inactive)
Cc1cc2c(cc1S(=O)(=O)CCC(=O)NCCc1ccccc1)OCC(=O)N2	11.3% (inactive)
O=C(c1ccccc1)N1CCCCC1	2.65% (inactive)
CCN(CC)C(=O)C1CCC(CNS(=O)(=O)c2cccc3cccnc23)CC1 (centres undefined)	-0.02% (inactive)
Cc1ccsc1C1NC(=O)c2c(sc3c2CCN(C)C3)N1 (centres undefined)	28.8% (active)
Cc1cc(/C=C2/NC(=O)N(Cc3ccccc3F)C2=O)c(C)n1C	5.71% (inactive)
OCCN=C1CCCc2c1[nH]c1ccc(Cl)cc21	0.44% (inactive)
CCC(CC)c1nnc(NC(=O)/C=C/c2ccco2)s1	0.09% (inactive)
O=C(C1=C[C@@H](c2ccc(Br)cc2)C[C@@H](OCc2ccc(CO)cc2)O1)N1CCN(Cc2ccc3c(c2)OCO3)CC1	0.02% (inactive)
COc1cc(/C=C(\C#N)c2nc3ccccc3[nH]2)cc(OC)c1O	6.16% (inactive)

Structure (SMILES)	fluorescence artifact activation
CS(=O)(=O)c1ccc(C(=O)OCC(=O)Nc2cccnc2Cl)cc1[N+](=O)[O-]	0% (inactive)
COc1ccc(N/C=C\C(=O)c2ccc(Br)cc2)cc1OC	15.4% (active)
COc1ccccc1-[n+]1c(C)cc(/C=C2\Sc3ccccc3N2C)cc1C	0.15% (inactive)
CCSC1=N/C(=C\C=C2/Oc3ccccc3N2CC)C(=O)S1	9.59% (inactive)
CC(C)c1ccc(/C=C2\Oc3c(ccc(O)c3CN3CCN(C)CC3)C2=O)cc1	-0.06% (inactive)
Cn1nc(C(F)(F)F)c(-c2ccc(Br)cc2)c1NC(=O)c1ccco1	0.14% (inactive)
COc1cccc(CNC(=O)C2CCCN(c3nc4ccccc4o3)C2)c1 (centres undefined)	0.08% (inactive)
CCOCCn1c(CN2CCN(CC)CC2)nc2c1c(=O)n(C)c(=O)n2C	21.1% (active)
CCOc1ccccc1C=NNC(=O)CCCCC(=O)NN=Cc1ccccc1OCC	0.77% (inactive)
CCCCCCn1c(=O)[nH]c2nc3cc(N)c(C)cc3nc2c1=O	45.6% (active)
O=C(N1CCOCC1)N1CCC(n2nnc3ccccc32)CC1	0.06% (inactive)
Cn1cccc1/C=C1\SC(=S)N(NC(=O)c2ccc(Cl)cc2)C1=O	0.86% (inactive)
O=C(CCSc1ccccc1)N1CCN(C(=O)c2ccco2)CC1	25.9% (active)
COc1ccc(C(=O)/C=C/c2cn(CC(O)CN3CCOCC3)c3ccccc23)cc1 (centres undefined)	6.56% (inactive)
O=C(NCc1ccc(OC(F)(F)F)cc1)c1cccc2c1C(=O)c1ccc(N3CCCCC3)cc1S2(=O)=O	0.89% (inactive)
CC1(C)CC(=O)C2=C(C1)OC(N)=C(C#N)[C@@H]2c1ccccc1[N+](=O)[O-]	7.58% (inactive)
CCOc1ccc(N=C2NC(=O)S/C2=C\c2ccc(N(C)C)cc2)cc1	1920% (active)
CCCN1C(=O)S/C(=C\c2ccc(N3CCOCC3)o2)C1=O	0.73% (inactive)
CNC(=S)N1N=C(c2ccc(Br)cc2)CC1c1ccc(N(C)C)cc1 (centres undefined)	5.89% (inactive)
